According to ChEMBL document CHEMBL2429760, “Synthesis and structure evaluation of new complex butylarylpiperazin-1-yl derivatives” (Med Chem Res, 2013):
pEC50: −log10 of the molar value.

Experiments:
[1] = system: Human immunodeficiency virus 1; experiment: Antiviral activity against Human immunodeficiency virus 1 3B infected in human MT4 cells assessed as inhibition of virus-induced cytopathogenicity after 4 days by MTT assay; assay type: functional, organism-based; details: MT4, 96 h
Summary of the method: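 MT-4 cells (1 × 10^4 per well) in RPMI with or without serial compound dilutions, acutely infected with HIV-1 at m.o.i. 0.01 (100 CCID50). After 4-day incubation at 37 °C, protection from virus-induced cytopathogenicity was read as cell viability by MTT. Compounds were made as 100 mM DMSO stocks and diluted in medium.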

[2] = Cytotoxicity against human MT4 cells after 96 hrs by MTT assay; assay type: cell-based
Summary of the method: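 Exponentially growing MT-4 cells seeded at 1 × 10^5 cells/ml in RPMI-1640 with 10 % FBS and penicillin/streptomycin. Incubated at 37 °C, 5 % CO2, with or without serial compound dilutions (100 mM DMSO stocks diluted in medium), run in parallel with the antiviral test. Viability by MTT after 96 h.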

## O=c1[nH]c(=O)c2c(-c3ccccc3)c3c(c(-c4ccccc4)c12)c(=O)c1ccccc13
[1]
  pEC50: < 5.05

## O=c1c2ccccc2c2c(-c3ccccc3)c3c(=O)n(CCCCN4CCN(c5ccc(F)cc5)CC4)c(=O)c3c(-c3ccccc3)c12
[2]
  CC50 at 96 h: > 100 µM
[1]
  pEC50: < 4.00

## O=c1c2ccccc2c2c(-c3ccccc3)c3c(=O)n(CCCCN4CCN(c5ccccc5F)CC4)c(=O)c3c(-c3ccccc3)c12
[2]
  CC50 at 96 h: > 100 µM
[1]
  pEC50: < 4.00

## O=c1c2ccccc2c2c(-c3ccccc3)c3c(=O)n(CCCCN4CCN(c5ccccc5Cl)CC4)c(=O)c3c(-c3ccccc3)c12
[2]
  CC50 at 96 h: > 100 µM
[1]
  pEC50: < 4.00

## O=c1c2ccccc2c2c(-c3ccccc3)c3c(=O)n(CCCCN4CCN(CCc5ccccc5C(F)(F)F)CC4)c(=O)c3c(-c3ccccc3)c12
[2]
  CC50 at 96 h: 9 µM
[1]
  pEC50: < 5.05

## O=c1c2ccccc2c2c(-c3ccccc3)c3c(=O)n(CCCCN4CCN(c5ccccc5)CC4)c(=O)c3c(-c3ccccc3)c12
[2]
  CC50 at 96 h: > 100 µM
[1]
  pEC50: < 4.00

## O=c1c2ccccc2c2c(-c3ccccc3)c3c(=O)n(CCCCN4CCN(c5ccc(Cl)cc5)CC4)c(=O)c3c(-c3ccccc3)c12
[2]
  CC50 at 96 h: > 100 µM
[1]
  pEC50: < 4.00

## O=c1c2ccccc2c2c(-c3ccccc3)c3c(=O)n(CCCCN4CCN(c5ccccn5)CC4)c(=O)c3c(-c3ccccc3)c12
[2]
  CC50 at 96 h: > 100 µM
[1]
  pEC50: < 4.00
